The results in this text go back to ChEMBL document CHEMBL3739406, “Trisubstituted Thieno[3,2-b]pyrrole 5-Carboxamides as Potent Inhibitors of Alphaviruses” (J Med Chem, 2015).

Structures are written as SMILES.

For series [1], the system named is Chikungunya virus. Put plainly: Antiviral activity against Chikungunya virus infected in HEK293T cells assessed as reduction of infectivity measured at 24 hrs postinfection by gaussia luciferase reporter gene assay. The class given is functional, cell-based. The note with it: HEK-293T. (In general: In a reporter assay the amount or activity of a reporter protein is the signal.)

The nature of series [2]: Cytotoxicity against HEK293T cells assessed as reduction in cell viability after 24 hrs by cell titer-glo luminescent cell viability assay. Format: cell-based, HEK-293T. The conditions noted are these: human. The method, boiled down: (§1)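 HEK 293T cells, 3 × 10⁴/well, seeded overnight, then exposed 24 h to compound (0.01–100 μM, triplicate) in DMEM pH 6.8 with 10% FBS. Viability read by CellTiter-Glo luminescence. Normalized to untreated (100%) and medium blank (0%); CC50 by five-parameter curve fit.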

Series [3] deals with Chikungunya virus. The series is described as follows: Antiviral activity against wild type Chikungunya virus IMT infected in HEK293T cells assessed as inhibition of infectivity measured at 24 hrs postinfection by FITC/DAPI staining based array scan VTI HCS reader analysis. Format: functional, cell-based. The conditions noted are these: HEK-293T.
Series [4] can be described thus: Cytotoxicity against HEK293T cells assessed as cell viability at antiviral EC50 after 24 hrs by cell titer-glo luminescent cell viability assay. The class given is cell-based, HEK-293T. The conditions noted are these: human, read-out: Activity. The method, boiled down: as §1
Background: Cellular ATP, detected with luciferase, serves as a proxy for viable cell number.

Series [5] in a line: Selectivity index, ratio of CC50 for HEK293T cells to EC50 for Chikungunya virus infected in HEK293T cells. Format: toxicity, cell-based, HEK-293T. The conditions noted are these: human, read-out: Ratio CC50/EC50.

One may read the EC50 as the concentration at which the effect is half-maximal. Broadly, the CC50 is the concentration giving 50% cytotoxicity. For the compound `COc1ccc(Cn2c(C(=O)N3CCC(C(=O)NC4CC4)CC3)cc3sccc32)cc1`, the EC50 with Chikungunya virus [1] worked out at 7.59 µM. Moreover, the CC50 at 24 h in series [2] stood at 21.4 µM. In the series with Chikungunya virus [3], the 50% effective concentration (EC50) was 5.59 µM and the inhibition result was “Dose-dependent effect”. Also, in series [4], the viability at 24 h was over 80%. The selectivity ratio in series [5] amounted to 2.8.
As for `COc1ccc(Cn2c(C(=O)N3CCC(C(=O)NCCc4ccccc4)CC3)cc3sccc32)cc1`, the EC50 with Chikungunya virus [1] was determined as 11.1 µM. Also, in series [2], the cytotoxic concentration (CC50) at 24 h is over 100 µM. Further, the viability at 24 h in series [4] was over 80%. Besides, the selectivity ratio in series [5] is over 9.
`CCN(CC)C(=O)c1cc2sccc2n1Cc1ccc(OC)cc1`: in the series with Chikungunya virus [1], the 50% effective concentration (EC50) was 49.6 µM. Further, the CC50 at 24 h in series [2] is over 100 µM. Further, the viability at 24 h in series [4] was over 80%. In addition, the selectivity ratio in series [5] was over 2.
With `CCOC(=O)C1CCN(C(=O)c2cc3sccc3n2Cc2ccc(OC)cc2)CC1`, the EC50 in the series on Chikungunya virus [1] was found to be 13.1 µM. Besides, in series [2], the CC50 at 24 h was determined as 39 µM. In addition, in series [4], the viability at 24 h was over 80%. For the same compound, the selectivity ratio in series [5] stood at 3.
With `CCCNC(=O)C1CCN(C(=O)c2cc3sc(C)cc3n2Cc2ccc(OC)cc2)CC1`, the values for the EC50 in the series on Chikungunya virus [1] and in the series on Chikungunya virus [3] were 3.6 µM and 3.27 µM, respectively. In addition, the 50% cytotoxic concentration (CC50) at 24 h in series [2] turned out to be 36.3 µM. In addition, the inhibition entry with Chikungunya virus [3] was “Dose-dependent effect”. The viability at 24 h in series [4] is over 80%. For the same compound, the selectivity ratio in series [5] stood at 10.
Regarding `CCCNC(=O)C1CCN(C(=O)c2cc3sc(C(=O)c4ccccc4)cc3n2Cc2ccc(OC)cc2)CC1`, in the series with Chikungunya virus [1], the EC50 is over 100 µM. The CC50 at 24 h in series [2] is over 100 µM. Moreover, in series [4], the viability at 24 h is over 80%.
`COc1ccc(Cn2c(C(=O)N3CCN(Cc4ccccc4)CC3)cc3sccc32)cc1`: the EC50 with Chikungunya virus [1] was determined as 41.7 µM. Besides, the CC50 at 24 h in series [2] was over 100 µM. The viability at 24 h in series [4] was over 80%. The selectivity ratio in series [5] was over 2.4.
The like results for `COc1ccc(Cn2c(C(N)=O)cc3sccc32)cc1` were, in that order, 36 µM, over 100 µM, over 80% and over 2.8.
The like results for `COc1ccc(Cn2c(C(=O)N3CCN(Cc4ccccc4)CC3)c(CNC(C)c3ccccc3)c3sccc32)cc1` (configuration not stated) were, in that order, 23 µM, over 100 µM, over 80% and over 4.3.
The like results for `CCCNCc1cc2c(cc(C(=O)N3CCC(C(=O)NCCC)CC3)n2Cc2ccc(OC)cc2)s1` were, in that order, 40 µM, over 100 µM, over 80% and over 2.5.
Turning to `COc1ccc(Cn2c(C(=O)N3CCN(Cc4ccccc4)CC3)cc3sc(CNC(C)c4ccccc4)cc32)cc1` (configuration not stated), in the series with Chikungunya virus [1], the EC50 was 9.44 µM. In addition, the CC50 at 24 h in series [2] was over 100 µM. Besides, in the series on Chikungunya virus [3], the EC50 is 25.5 µM and the inhibition result was “Dose-dependent effect”. Moreover, the viability at 24 h in series [4] was over 80%. Besides, the selectivity ratio in series [5] is over 11.
Take `CCCNCc1c(C(=O)N2CCC(C(=O)NCCC)CC2)n(Cc2ccc(OC)cc2)c2ccsc12`: the EC50 in the series with Chikungunya virus [1] was determined as 27.7 µM. The half-maximal cytotoxic concentration (CC50) at 24 h in series [2] is over 100 µM. For the same compound, the viability at 24 h in series [4] is over 80%. Moreover, in series [5], the selectivity ratio was over 3.6.
The like results for `COc1ccc(Cn2c(C(=O)N3CCC(C(=O)NC(C)c4ccccc4)CC3)cc3sccc32)cc1` (configuration not stated) were, in that order, 13 µM, over 100 µM, over 80% and over 7.7.
Take `COc1ccc(Cn2c(C(=O)O)cc3sccc32)cc1`: in the series on Chikungunya virus [1], the EC50 was over 100 µM. The CC50 at 24 h in series [2] is over 100 µM. In addition, the viability at 24 h in series [4] is over 80%.
On to `COc1ccc(Cn2c(C(=O)N3CCN(Cc4ccccc4)CC3)c(COCc3ccccc3)c3sccc32)cc1`, for which the half-maximal effective concentration (EC50) with Chikungunya virus [1] was over 100 µM. The CC50 at 24 h in series [2] was over 100 µM. Also, in series [4], the viability at 24 h is over 80%.
With `COc1ccc(Cn2c(C(=O)N3CCC(C(=O)O)CC3)cc3sccc32)cc1`, in the series on Chikungunya virus [1], the EC50 was over 100 µM. Moreover, the CC50 at 24 h in series [2] was over 100 µM. Also, in series [4], the viability at 24 h is over 80%.
As to `COc1ccc(Cn2c(C(=O)N3CCCC3)cc3sccc32)cc1`, in the series with Chikungunya virus [1], the EC50 is 35.4 µM. In series [2], the 50% cytotoxic concentration (CC50) at 24 h is over 100 µM. The viability at 24 h in series [4] was over 80%. The selectivity ratio in series [5] was over 2.8.
As for `COc1ccc(Cn2c(C(=O)N3CCN(Cc4ccccc4)CC3)cc3sc(COCc4ccccc4)cc32)cc1`, in the series on Chikungunya virus [1], the EC50 is over 100 µM. Besides, the CC50 at 24 h in series [2] is over 100 µM. In series [4], the viability at 24 h is over 80%.
Consider `CCOC(=O)c1cc2sccc2n1Cc1ccc(OC)cc1`, for which the concentration giving a half-maximal response (EC50) with Chikungunya virus [1] was over 100 µM. The CC50 at 24 h in series [2] is over 100 µM. Further, in series [4], the viability at 24 h was over 80%.
For `COc1ccc(Cn2c(C(=O)N3CCN(Cc4ccccc4)CC3)cc3sc(C(=O)c4ccccc4)cc32)cc1`, in the series on Chikungunya virus [1], the EC50 was over 100 µM. The CC50 at 24 h in series [2] was over 100 µM. Further, the viability at 24 h in series [4] is over 80%.
In the case of `COc1ccc(Cn2c(C(=O)N3CCC(C(N)=O)CC3)cc3sccc32)cc1`, in the series on Chikungunya virus [1], the half-maximal effective concentration (EC50) is 70.9 µM. For the same compound, the CC50 at 24 h in series [2] was over 100 µM. Also, in series [4], the viability at 24 h is over 80%. In addition, the selectivity ratio in series [5] was over 1.4.
The like results for `COc1ccc(Cn2c(C(=O)N3CCC(C(=O)NCc4ccccc4)CC3)cc3sccc32)cc1` were, in that order, 12.3 µM, over 100 µM, over 80% and over 8.1.
For `CCCNC(=O)c1cc2sccc2n1Cc1ccc(OC)cc1`, in the series with Chikungunya virus [1], the EC50 was over 100 µM. The half-maximal cytotoxic concentration (CC50) at 24 h in series [2] is over 100 µM. Besides, in series [4], the viability at 24 h was over 80%.
For the compound `COc1ccc(Cn2c(C(=O)N3CCC(C(=O)NCC4CC4)CC3)cc3sccc32)cc1`, the EC50 in the series on Chikungunya virus [1] came to 10.4 µM. Further, the CC50 at 24 h in series [2] turned out to be 24.6 µM. In addition, the viability at 24 h in series [4] is over 80%. In series [5], the selectivity ratio is 2.4.
The like results for `COc1ccc(Cn2c(C(=O)N3CCC(C(=O)NCc4cccc(Br)c4)CC3)cc3sccc32)cc1` were, in that order, 10.9 µM, over 100 µM, over 80% and over 9.2.
Turning to `CCCNC(=O)C1CCN(C(=O)c2c(CO)c3sccc3n2Cc2ccc(OC)cc2)CC1`, in the series with Chikungunya virus [1], the EC50 was 47.6 µM. Moreover, the cytotoxic concentration (CC50) at 24 h in series [2] was over 100 µM. For the same compound, the viability at 24 h in series [4] was over 80%. The selectivity ratio in series [5] was over 2.1.
The like results for `CCCNC(=O)C1CCN(C(=O)c2cc3sc(CNCc4ccccc4)cc3n2Cc2ccc(OC)cc2)CC1` were, in that order, 11.2 µM, 46.8 µM, over 80% and 4.2.
The like results for `COc1ccc(Cn2c(C(=O)N3CCCCC3)cc3sccc32)cc1` were, in that order, 49.7 µM, over 100 µM, over 80% and over 2.
In the same order, the values of `CCCNC(=O)C1CCN(C(=O)c2c(CNC(C)c3ccccc3)c3sccc3n2Cc2ccc(OC)cc2)CC1` (configuration not stated) are 11.9 µM, 57.5 µM, over 80% and 4.8.
On to `COc1ccc(Cn2c(C(=O)N3CCOCC3)cc3sccc32)cc1`, for which, in the series on Chikungunya virus [1], the EC50 amounted to 79.7 µM. Also, the half-maximal cytotoxic concentration (CC50) at 24 h in series [2] is over 100 µM. In series [4], the viability at 24 h was over 80%. For the same compound, the selectivity ratio in series [5] is over 1.3.
The like results for `CCCNC(=O)C1CCN(C(=O)c2cc3sc(C(C)=O)cc3n2Cc2ccc(OC)cc2)CC1` were, in that order, 20.9 µM, over 100 µM, over 80% and over 4.8.
In the same order, the values of `CCCCC(=O)C1CCN(C(=O)c2cc3sccc3n2Cc2ccc(OC)cc2)CC1` are 13.3 µM, 38.9 µM, over 80% and 2.9.
In the same order, the values of `COc1ccc(Cn2c(C(=O)N3CCC(C(=O)NCCC(C)C)CC3)cc3sccc32)cc1` are 11 µM, 30.9 µM, over 80% and 2.8.
Consider `COc1ccc(Cn2c(C(=O)N3CCNCC3)cc3sccc32)cc1`, for which the concentration giving a half-maximal response (EC50) in the series on Chikungunya virus [1] came to 32.5 µM. The CC50 at 24 h in series [2] is over 100 µM. In addition, the viability at 24 h in series [4] was over 80%. In addition, the selectivity ratio in series [5] is over 3.1.
In the same order, the values of `COc1ccc(Cn2c(C(=O)N3CCN(Cc4ccccc4)CC3)cc3sc(C(C)=O)cc32)cc1` are 17 µM, over 100 µM, over 80% and over 5.9.
On to `COc1ccc(Cn2c(C(=O)NC(C)c3ccccc3)cc3sccc32)cc1` (configuration not stated), for which the half-maximal effective concentration (EC50) in the series with Chikungunya virus [1] was over 100 µM. Besides, the CC50 at 24 h in series [2] is over 100 µM. For the same compound, the viability at 24 h in series [4] is over 80%.
Take `COc1ccc(Cn2c(C(=O)NCc3ccccc3)cc3sccc32)cc1`: the EC50 in the series with Chikungunya virus [1] was over 100 µM. Further, the 50% cytotoxic concentration (CC50) at 24 h in series [2] is over 100 µM. Besides, the viability at 24 h in series [4] is over 80%.
Regarding `CCCNC(=O)C1CCN(C(=O)c2c(CNCc3ccccc3)c3sccc3n2Cc2ccc(OC)cc2)CC1`, the EC50 in the series with Chikungunya virus [1] is 15.4 µM. Moreover, the cytotoxic concentration (CC50) at 24 h in series [2] amounted to 77.6 µM. In addition, in series [4], the viability at 24 h is over 80%. Also, the selectivity ratio in series [5] was 5.
For the compound `COc1ccc(Cn2c(C(=O)N3CCN(Cc4ccccc4)CC3)cc3sc(-c4ccccc4)cc32)cc1`, the EC50 in the series on Chikungunya virus [1] stood at 42.4 µM. Besides, the CC50 at 24 h in series [2] was over 100 µM. For the same compound, the viability at 24 h in series [4] was over 80%. In addition, the selectivity ratio in series [5] was over 2.4.
